Experimental findings from ChEMBL document CHEMBL3994637, “Broad spectrum anti-infective properties of benzisothiazolones and the parallels in their anti-bacterial and anti-fungal effects” (Bioorg Med Chem Lett, 2017) are described below.

Values after ≈ are worked out from the molar mass of the structure shown.

By MIC is commonly meant the least concentration at which growth counts as inhibited. One may read the IC50 as the concentration that gives 50% inhibition. As usually defined, the CC50 is the concentration at which the toxic effect on the cells reaches its halfway point.

Data set [1] relates to Staphylococcus aureus. In words: Antibacterial activity against Staphylococcus aureus ATCC 25923 by broth microdilution method. Format: functional. For orientation: Broth dilution looks for growth in wells or tubes with falling amounts of substance.
For data set [2], the system named is Staphylococcus aureus. Briefly: Antibacterial activity against methicillin-resistant Staphylococcus aureus ATCC 700699 by broth microdilution method. The following applies: Mu50. Format: functional.
In data set [3] the test system is Staphylococcus aureus. In words: Antibacterial activity against Staphylococcus aureus ATCC 29213 by broth microdilution method. Format: functional.
The test system of a further data set is Escherichia coli. In words: Antibacterial activity against Escherichia coli ATCC 9637 by broth microdilution method. Format: functional. The following applies: W. Put shortly: (§1)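 Bacteria were tested by the NCCLS method in Mueller Hinton broth, with gentamicin and norfloxacin as reference drugs.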
Another data set has as its system Pseudomonas aeruginosa. Briefly: Antibacterial activity against Pseudomonas aeruginosa ATCC BAA-427 by broth microdilution method. Format: functional. The gist of the method:
as §1

The subject of a further data set is Klebsiella pneumoniae. In words: Antibacterial activity against Klebsiella pneumoniae ATCC 27736 by broth microdilution method. Format: functional. The gist of the method:
as §1

A further data set relates to Candida albicans. Briefly: Anti-fungal activity against Candida albicans after 48 hrs by broth microdilution method. Format: functional.
The subject of another data set is Cryptococcus neoformans. In words: Anti-fungal activity against Cryptococcus neoformans after 48 hrs by broth microdilution method. Format: functional.
Another data set concerns Sporothrix schenckii. Briefly: Anti-fungal activity against Sporothrix schenckii after 48 hrs by broth microdilution method. Format: functional.
Data set [4] deals with Trichophyton mentagrophytes. In words: Anti-fungal activity against Trichophyton mentagrophytes after 48 hrs by broth microdilution method. Format: functional.
Another data set concerns Aspergillus fumigatus. In words: Anti-fungal activity against Aspergillus fumigatus after 48 hrs by broth microdilution method. Format: functional.
For a further data set, the system named is Candida parapsilosis. In words: Anti-fungal activity against Candida parapsilosis ATCC 22019 after 48 hrs by broth microdilution method. Format: functional. As to conditions: Lodderomyces parapsilosis, ATCC 22019, 48 h.
In data set [5] the test system is Staphylococcus aureus. Briefly: Antibacterial activity against gentamicin-resistant Staphylococcus aureus ATCC 33592 by broth microdilution method. Format: functional.
The test system of a further data set is Plasmodium falciparum. In words: Antimalarial activity against chloroquine-sensitive Plasmodium falciparum 3D7 after 72 hrs by SYBR Green-1 staining based fluorescence assay. Format: functional. The following applies: 3D7, 72 h.
Data set [6] is described as follows: Cytotoxicity against monkey Vero C1008 cells after 72 hrs by MTT assay. Format: cell-based. As to conditions: chlorocebus sabaeus. For orientation: Formazan colour is commonly taken as a measure of viable cells.
The nature of data set [7]: Selectivity index, ratio of CC50 for monkey Vero C1008 cells to IC50 for chloroquine-sensitive Plasmodium falciparum 3D7. Format: toxicity. The following applies: read-out: Ratio CC50/IC50.

In the case of `O=c1c2ccccc2sn1-c1cccc2ccccc12`, the MIC is 3.12 µg/mL (≈ 11.2 µM) in the data set on Staphylococcus aureus [1]; 3.12 µg/mL (≈ 11.2 µM) against Staphylococcus aureus [2]; 6.25 µg/mL (≈ 22.5 µM) in the data set with Staphylococcus aureus [3]; greater than 50 µg/mL against Escherichia coli; greater than 50 µg/mL against Pseudomonas aeruginosa; greater than 50 µg/mL in the data set on Klebsiella pneumoniae. Further, the MIC in the data set on Candida albicans stood at 25 µg/mL (≈ 90.1 µM); with Cryptococcus neoformans, 25 µg/mL (≈ 90.1 µM); against Sporothrix schenckii it was 12.5 µg/mL (≈ 45.1 µM); in data set [4], 12.5 µg/mL (≈ 45.1 µM); in the data set with Aspergillus fumigatus, 50 µg/mL (≈ 180 µM); in the data set on Candida parapsilosis, 25 µg/mL (≈ 90.1 µM). Also, in the data set on Staphylococcus aureus [5], it took 6.25 µg/mL (≈ 22.5 µM) to inhibit growth (MIC). Moreover, in the data set on Plasmodium falciparum, the IC50 was determined as 2.64 µM. In [6], this compound registered a CC50 at 72 h of 90.8 µM. The selectivity ratio in [7] came to 34.4.

Turning to `Cc1ccc(-n2sc3ccccc3c2=O)cc1`, the IC50 is 0.6 µg/mL (≈ 2.49 µM) in the data set with Staphylococcus aureus [1]; 0.6 µg/mL (≈ 2.49 µM) in the data set on Staphylococcus aureus [3]; greater than 50 µg/mL in the data set on Escherichia coli; greater than 50 µg/mL in the data set with Pseudomonas aeruginosa; greater than 50 µg/mL with Klebsiella pneumoniae; 1.3 µg/mL (≈ 5.39 µM) in the data set with Candida albicans. Also, the IC50 in the data set with Cryptococcus neoformans is 1.2 µg/mL (≈ 4.97 µM); in the data set on Sporothrix schenckii it was 0.9 µg/mL (≈ 3.73 µM); in the data set with Aspergillus fumigatus it was 4.1 µg/mL (≈ 17 µM); in the data set on Candida parapsilosis it was 0.4 µg/mL (≈ 1.66 µM); with Plasmodium falciparum, 1.66 µM. Further, the MIC in the data set with Staphylococcus aureus [1] was 1.07 µg/mL (≈ 4.43 µM); in the data set on Staphylococcus aureus [2], 0.75 µg/mL (≈ 3.11 µM); with Staphylococcus aureus [3], 1 µg/mL (≈ 4.14 µM); against Escherichia coli it was greater than 50 µg/mL; in the data set with Pseudomonas aeruginosa, greater than 50 µg/mL; against Klebsiella pneumoniae it was greater than 50 µg/mL. Moreover, the MIC with Candida albicans was found to be 2.4 µg/mL (≈ 9.95 µM); with Cryptococcus neoformans, 1.5 µg/mL (≈ 6.22 µM); in the data set on Sporothrix schenckii, 1 µg/mL (≈ 4.14 µM); in [4], 1.7 µg/mL (≈ 7.04 µM); in the data set on Aspergillus fumigatus it was 13.3 µg/mL (≈ 55.1 µM); in the data set with Candida parapsilosis, 0.6 µg/mL (≈ 2.49 µM). The CC50 at 72 h in data set [6] was 19.9 µM. Moreover, the selectivity ratio in [7] turned out to be 12.

For the compound `O=c1c2ccccc2sn1-c1ccc(Cl)cc1`, the minimum inhibitory concentration (MIC) with Staphylococcus aureus [1] is 6.25 µg/mL (≈ 23.9 µM); in the data set with Staphylococcus aureus [2] it was 3.12 µg/mL (≈ 11.9 µM); in the data set with Staphylococcus aureus [3] it was 6.25 µg/mL (≈ 23.9 µM); against Escherichia coli, greater than 50 µg/mL; with Pseudomonas aeruginosa, greater than 50 µg/mL; with Klebsiella pneumoniae, greater than 50 µg/mL. The MIC against Candida albicans came to 12.5 µg/mL (≈ 47.8 µM); in the data set with Cryptococcus neoformans, 12.5 µg/mL (≈ 47.8 µM); with Sporothrix schenckii, 12.5 µg/mL (≈ 47.8 µM); in data set [4], 12.5 µg/mL (≈ 47.8 µM); in the data set on Aspergillus fumigatus, 25 µg/mL (≈ 95.5 µM); in the data set with Candida parapsilosis it was 12.5 µg/mL (≈ 47.8 µM). Besides, in the data set on Staphylococcus aureus [5], the MIC turned out to be 6.26 µg/mL (≈ 23.9 µM). Inhibition in the data set with Plasmodium falciparum was half-maximal at 0.92 µM (IC50). This compound also gave a CC50 at 72 h in [6] of 71.7 µM. In addition, in [7], the selectivity ratio is 70.8.

Take `O=c1c2ccccc2sn1-c1ccccc1`: the IC50 with Staphylococcus aureus [1] is 1.1 µg/mL (≈ 4.84 µM); with Staphylococcus aureus [3] it was 1.6 µg/mL (≈ 7.04 µM); with Escherichia coli, greater than 50 µg/mL; with Pseudomonas aeruginosa, greater than 50 µg/mL; with Klebsiella pneumoniae, greater than 50 µg/mL; with Candida albicans, 2.9 µg/mL (≈ 12.8 µM). In addition, the IC50 in the data set on Cryptococcus neoformans amounted to 0.9 µg/mL (≈ 3.96 µM); in the data set on Sporothrix schenckii, 0.6 µg/mL (≈ 2.64 µM); in data set [4], 0.7 µg/mL (≈ 3.08 µM); with Aspergillus fumigatus, 6.1 µg/mL (≈ 26.8 µM); in the data set with Candida parapsilosis, 0.7 µg/mL (≈ 3.08 µM); in the data set on Plasmodium falciparum, 0.74 µM. For the same compound, the MIC was 1.6 µg/mL (≈ 7.04 µM) against Staphylococcus aureus [1]; 0.77 µg/mL (≈ 3.39 µM) against Staphylococcus aureus [2]; 2.1 µg/mL (≈ 9.24 µM) against Staphylococcus aureus [3]; greater than 50 µg/mL with Escherichia coli; greater than 50 µg/mL in the data set with Pseudomonas aeruginosa; greater than 50 µg/mL in the data set on Klebsiella pneumoniae. The MIC against Candida albicans came out at 3.02 µg/mL (≈ 13.3 µM); against Cryptococcus neoformans, 1.21 µg/mL (≈ 5.32 µM); against Sporothrix schenckii it was 1.7 µg/mL (≈ 7.48 µM); in data set [4], 0.8 µg/mL (≈ 3.52 µM); against Aspergillus fumigatus it was 6.4 µg/mL (≈ 28.2 µM); in the data set on Candida parapsilosis it was 0.8 µg/mL (≈ 3.52 µM). For the same compound, in data set [6], half-maximal cytotoxicity (CC50 at 72 h) was put at 19.4 µM. For the same compound, in [7], the selectivity ratio came out at 26.3.

As to `O=c1c2ccccc2sn1-c1ccc(F)cc1`, the minimal inhibitory concentration (MIC) with Staphylococcus aureus [1] is 6.25 µg/mL (≈ 25.5 µM); against Staphylococcus aureus [2] it was 3.12 µg/mL (≈ 12.7 µM); against Staphylococcus aureus [3], 3.12 µg/mL (≈ 12.7 µM); in the data set on Escherichia coli, greater than 50 µg/mL; against Pseudomonas aeruginosa, greater than 50 µg/mL; in the data set on Klebsiella pneumoniae it was greater than 50 µg/mL. The MIC against Candida albicans came out at 12.5 µg/mL (≈ 51 µM); in the data set on Cryptococcus neoformans it was 12.5 µg/mL (≈ 51 µM); in the data set on Sporothrix schenckii, 12.5 µg/mL (≈ 51 µM); in data set [4] it was 12.5 µg/mL (≈ 51 µM); in the data set with Aspergillus fumigatus, 25 µg/mL (≈ 102 µM); against Candida parapsilosis, 12.5 µg/mL (≈ 51 µM). In addition, the MIC in the data set with Staphylococcus aureus [5] came out at 3.12 µg/mL (≈ 12.7 µM). Further, in the data set with Plasmodium falciparum, inhibition was half-maximal at 0.97 µM (IC50). The compound also registered a CC50 at 72 h in [6] of 85.4 µM. In addition, the selectivity ratio in [7] turned out to be 84.4.
